Assay results: ChEMBL document CHEMBL5724801, “EUbOPEN Chemogenomics Library - Multiplex” (2024)
Values joined by “and” are separate entries in the source; they are usually repeats but may differ in a detail not shown here. Identical values can stand only once.

Test system: U2OS
Assay: Multiplex assay against U2OS
Type: toxicity, cell-based
Settings: human
Outline: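 Per cents of healthy-nucleus cells form the tubulin, mitochondrial-mass and membrane-permeability phenotype values. Live cells were stained at seeding with Hoechst33342, BioTracker Green Microtubule Cytoskeleton Dye, MitoTracker Red and Annexin V Alexa Fluor 680. After compound addition they were imaged on a CQ1 microscope at 37°C and 5% CO2, and CellPathfinder machine-learning gating split them into Hoechst high-intensity objects or normal cells, normal cells into healthy, pyknosed or fragmented nuclei, and pyknosed cells into mitotic or apoptotic.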

[1] = 12 h, 1 µM, compound concentration 1 uM
[2] = 12 h, 10 µM, compound concentration 10 uM
[3] = 24 h, 1 µM, compound concentration 1 uM
[4] = 24 h, 10 µM, compound concentration 10 uM
[5] = 48 h, 1 µM, compound concentration 1 uM
[6] = 48 h, 10 µM, compound concentration 10 uM

SMILES: O=C1N=C(NCc2cccs2)S/C1=C\c1ccc2ncccc2c1
- Population Apoptotic (%) [1]: 36.36% and 33.33%
- Population Fragmented Nuclei (%) [1]: 2.87% and 8.81%
- Population Healthy Nuclei (%) [1]: 87.42% and 78.76%
- Population Hoechst High Intensity Objects (%) [1]: 0%
- Population Membrane Permeable-Phenotype (%) [1]: 0.51% and 3.95%
- Population Mitotic Cells (%) [1]: 63.64% and 66.67%
- Population Normal (%) [1]: 100%
- Population Pyknosed Nuclei (%) [1]: 9.71% and 12.44%
- Population Tubulin-Different-Phenotype (%) [1]: 1.01% and 1.97%
- Total Cell Count [1]: 453 and 193
- Population Apoptotic (%) [2]: 55% and 44%
- Population Fragmented Nuclei (%) [2]: 1.99% and 5.59%
- Population Healthy Nuclei (%) [2]: 91.39% and 78.88%
- Population Hoechst High Intensity Objects (%) [2]: 0%
- Population Membrane Permeable-Phenotype (%) [2]: 16.67% and 19.69%
- Population Mitotic Cells (%) [2]: 45% and 56%
- Population Normal (%) [2]: 100%
- Population Pyknosed Nuclei (%) [2]: 6.62% and 15.53%
- Population Tubulin-Different-Phenotype (%) [2]: 18.48% and 14.96%
- Total Cell Count [2]: 302 and 161
- Population Apoptotic (%) [3]: 37.5% and 40.54%
- Population Fragmented Nuclei (%) [3]: 1.66% and 6.39%
- Population Healthy Nuclei (%) [3]: 87.71% and 79.7%
- Population Hoechst High Intensity Objects (%) [3]: 0%
- Population Membrane Permeable-Phenotype (%) [3]: 0.95% and 5.19%
- Population Mitochondria Different-Phenotype (%) [3]: 0.19% and 9.91%
- Population Mitotic Cells (%) [3]: 62.5% and 59.46%
- Population Normal (%) [3]: 100%
- Population Pyknosed Nuclei (%) [3]: 10.63% and 13.91%
- Population Tubulin-Different-Phenotype (%) [3]: 0.38% and 1.42%
- Total Cell Count [3]: 602 and 266
- Population Apoptotic (%) [4]: 68.42%
- Population Fragmented Nuclei (%) [4]: 4.38% and 8.12%
- Population Healthy Nuclei (%) [4]: 76.43% and 68.12%
- Population Hoechst High Intensity Objects (%) [4]: 0%
- Population Membrane Permeable-Phenotype (%) [4]: 10.57% and 12.84%
- Population Mitotic Cells (%) [4]: 31.58%
- Population Normal (%) [4]: 100%
- Population Pyknosed Nuclei (%) [4]: 19.19% and 23.75%
- Population Tubulin-Different-Phenotype (%) [4]: 13.66% and 9.17%
- Total Cell Count [4]: 297 and 160
- Population Apoptotic (%) [5]: 47.06% and 45.1%
- Population Fragmented Nuclei (%) [5]: 4.77% and 4%
- Population Healthy Nuclei (%) [5]: 86.23% and 84%
- Population Hoechst High Intensity Objects (%) [5]: 0.09% and 0%
- Population Membrane Permeable-Phenotype (%) [5]: 0.92% and 1.96%
- Population Mitochondria Different-Phenotype (%) [5]: 0.1% and 4.48%
- Population Mitotic Cells (%) [5]: 52.94% and 54.9%
- Population Normal (%) [5]: 99.91% and 100%
- Population Pyknosed Nuclei (%) [5]: 9% and 12%
- Population Tubulin-Different-Phenotype (%) [5]: 0.82% and 0.28%
- Total Cell Count [5]: 1134 and 425
- Population Apoptotic (%) [6]: 81.63% and 92.42%
- Population Fragmented Nuclei (%) [6]: 10.65% and 9.25%
- Population Healthy Nuclei (%) [6]: 57.74% and 52.6%
- Population Hoechst High Intensity Objects (%) [6]: 0%
- Population Membrane Permeable-Phenotype (%) [6]: 3.91% and 5.49%
- Population Mitotic Cells (%) [6]: 18.37% and 7.58%
- Population Normal (%) [6]: 100%
- Population Pyknosed Nuclei (%) [6]: 31.61% and 38.15%
- Total Cell Count [6]: 310 and 173

SMILES: CCn1c(-c2nc3cc(C(=O)N4CCCC(N)C4)ccc3n2C)cc2ccccc21.Cl (configuration not stated)
- Population Healthy Nuclei (%) [1]: 67% and 77% and 89.25% and 83.07%
- Population Hoechst High Intensity Objects (%) [1]: 0% and 5%
- Population Membrane Permeable-Phenotype (%) [1]: 4% [middle of 4 runs]
- Population Normal (%) [1]: 99% and 94% and 100%
- Population Tubulin-Different-Phenotype (%) [1]: 2.36% [middle of 4 runs]
- Population Apoptotic (%) [2]: 48% [middle of 4 runs]
- Population Healthy Nuclei (%) [2]: 56% and 60% and 74.57% and 67.27%
- Population Hoechst High Intensity Objects (%) [2]: 2% and 1% and 0%
- Population Mitotic Cells (%) [2]: 51% and 45% and 65.85% and 73.91%
- Population Normal (%) [2]: 97% and 98% and 100%
- Population Pyknosed Nuclei (%) [2]: 19% and 18% and 23.43% and 27.88%
- Population Tubulin-Different-Phenotype (%) [2]: 27% and 48% and 33.72% and 25.23%
- Total Cell Count [2]: 277 [middle of 4 runs]
- Population Apoptotic (%) [3]: 66% [middle of 4 runs]
- Population Healthy Nuclei (%) [3]: 68% and 92.18% and 84.19%
- Population Hoechst High Intensity Objects (%) [3]: 1% and 3% and 0.17% and 0%
- Population Normal (%) [3]: 98% and 96% and 99.83% and 100%
- Population Pyknosed Nuclei (%) [3]: 9% and 5% and 6.49% and 13.68%
- Population Apoptotic (%) [4]: 62% and 73% and 40% and 53.33%
- Population Healthy Nuclei (%) [4]: 54% and 64% and 74.61% and 71.91%
- Population Hoechst High Intensity Objects (%) [4]: 2% and 3% and 0%
- Population Mitotic Cells (%) [4]: 46.67% [middle of 4 runs]
- Population Normal (%) [4]: 97% and 96% and 100%
- Population Pyknosed Nuclei (%) [4]: 17% and 16% and 21.16% and 25.28%
- Population Tubulin-Different-Phenotype (%) [4]: 15.62% [middle of 4 runs]
- Population Apoptotic (%) [5]: 75% and 70% and 44% and 47.83%
- Population Healthy Nuclei (%) [5]: 76% and 70% and 90.93% and 86.01%
- Population Hoechst High Intensity Objects (%) [5]: 2% and 4% and 0%
- Population Membrane Permeable-Phenotype (%) [5]: 8% and 10% and 1.19% and 2.66%
- Population Mitochondria Different-Phenotype (%) [5]: 3% and 9% and 0.33% and 7.4%
- Population Mitotic Cells (%) [5]: 52.17% [middle of 4 runs]
- Population Normal (%) [5]: 97% and 95% and 100%
- Population Pyknosed Nuclei (%) [5]: 6% and 7% and 7.4% and 11.7%
- Population Tubulin-Different-Phenotype (%) [5]: 5% and 8% and 1.41% and 1.78%
- Population Apoptotic (%) [6]: 78% and 77% and 57.94% and 60%
- Population Healthy Nuclei (%) [6]: 53% and 64% and 76.68% and 73.28%
- Population Hoechst High Intensity Objects (%) [6]: 5% and 6% and 0% and 0.4%
- Population Mitotic Cells (%) [6]: 40% [middle of 4 runs]
- Population Normal (%) [6]: 94% and 93% and 100% and 99.6%
- Population Pyknosed Nuclei (%) [6]: 19% and 16% and 18.03% and 22.27%
- Population Tubulin-Different-Phenotype (%) [6]: 14.92% [middle of 4 runs]
